Measurements published in ChEMBL document CHEMBL1148187, “Modified taxols, 9. Synthesis and biological evaluation of 7-substituted photoaffinity analogues of taxol” (J Nat Prod, 1993).
Active and inactive are the calls of the source. No cut-off for these calls is given here.

How the values were obtained:
Bos taurus [1] = species: Bos taurus; test: Induction of bovine brain tubulin polymerization at 40 uM by turbidimetry in presence of 4-morpholine-ethanesulfonate
Summary of the method: (§1)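 Low ionic strength turbidimetry at 350 or 420 nm: 10 μM purified bovine brain tubulin in 0.1 M 4-morpholine-ethanesulfonate (pH 6.9), 0.5 mM MgCl2, 100 μM GTP, 4% DMSO. Baseline at 0°, then temperature stepped to 15° and 37°.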

[2] = Inhibition of bovine brain tubulin depolymerization after 20 mins by turbidimetry; set-up: species or system Bos taurus
Summary of the method: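 Purified bovine brain tubulin 10 μM (1.0 mg/ml) in 1.0 M monosodium glutamate (pH 6.6), 50 μM GTP, 4% DMSO, with varying analogue concentrations. Temperature jump 0 to 37°, held about 20 min, then reverse jump to 0°. Maximum depolymerization rate read as fall in A350 or A420. IC50 interpolated; at least three independent determinations.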

Bos taurus [3] = species: Bos taurus; test: Induction of bovine brain tubulin polymerization at 10 uM at 0 degC by turbidimetry at lower temperature in presence of glutamate; details: in the assay text read “at 15 degC” for “at 0 degC”
Summary of the method: (§2)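 Turbidimetry at 350 or 420 nm of 10 μM purified bovine brain tubulin in 1.0 M monosodium glutamate (pH 6.6), 50 μM GTP, 4% DMSO. Baseline at 0°, then stepped temperatures: 15°, 37°, then down to 10° and 0° to follow depolymerization.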

Bos taurus [4] = species: Bos taurus; test: Induction of bovine brain tubulin polymerization at 10 uM by turbidimetry at 15 degC in presence of 4-morpholine-ethanesulfonate
Summary of the method: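 Purified bovine brain tubulin at 10 μM (1.0 mg/ml) in 0.1 M 4-morpholine-ethanesulfonate (pH 6.9) with 0.5 mM MgCl2, 100 μM GTP, 4% (v/v) DMSO, and agent at 10 μM. Baseline was read at 0°, the controller was then set to 15°, and later temperature steps followed. Polymerization was followed by turbidity at 350 or 420 nm.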

Bos taurus [5] = species: Bos taurus; test: Induction of bovine brain tubulin depolymerization at 10 uM by turbidimetry in presence of glutamate; summary of the method: as §2
Bos taurus [6] = species: Bos taurus; test: Induction of bovine brain tubulin polymerization at 10 uM by turbidimetry at 37 degC in presence of 4-morpholine-ethanesulfonate; summary of the method: as §1

For `CC(=O)O[C@H]1C(=O)[C@]2(C)[C@@H](OC(=O)c3ccccc3)C[C@H]3OC[C@@]3(OC(C)=O)[C@H]2[C@H](OC(=O)c2ccccc2)[C@]2(O)C[C@H](OC(=O)[C@H](O)[C@@H](NC(=O)c3ccccc3)c3ccccc3)C(C)=C1C2(C)C` [PACLITAXEL C7 BENZOIC ACID ESTER], the Activity (Bos taurus [1]) was “inactive” and the IC50 [2] was 650 nM.
In the case of `CC(=O)O[C@H]1C(=O)[C@@]2(C)[C@H]([C@H](OC(=O)c3ccccc3)[C@]3(O)C[C@H](OC(=O)[C@H](O)[C@@H](NC(=O)c4ccccc4)c4ccccc4)C(C)=C1C3(C)C)[C@]1(OC(C)=O)CO[C@@H]1C[C@@H]2O` [PACLITAXEL], the Activity (Bos taurus [3]) is reported as “Active”, the Activity (Bos taurus [4]) is reported as “inactive” and the Activity (Bos taurus [5]) is reported as under 50%. For the same molecule, the IC50 [2] was 420 nM and the Activity (Bos taurus [6]) was “Active”.
